Source: ChEMBL document CHEMBL3758079, “Design, synthesis and biological evaluation of chalconyl blended triazole allied organosilatranes as giardicidal and trichomonacidal agents” (Eur J Med Chem, 2016)

Experiments:
Giardia intestinalis = experiment: Antiparasitic activity against Giardia lamblia Portland 1 after 48 hrs by MTT assay; format: functional, organism-based; details: Giardia duodenalis, Portland 1, 48 h
Procedure, shortened: (§1)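 Trophozoite cultures grown in 96-well plates at 37 °C for 24 h, then serial two-fold dilutions (0.9-15 μg/cm³) added from DMSO stocks, 0.5% DMSO as 100%-growth control. Incubated 48 h, then MTT 4 h at 37 °C in dark. Dissolved in DMSO, A570 read. IC50 from sigmoid dose-response. Run in duplicate, three independent experiments in triplicate.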

Trichomonas vaginalis = experiment: Antiparasitic activity against Trichomonas vaginalis 162 after 48 hrs by MTT assay; format: functional, organism-based; details: Trichomonas vaginalis, 162, 48 h; procedure, shortened: as §1
[1] = Selectivity index, ratio of CC50 for human HeLa cells to IC50 for Trichomonas vaginalis 162; format: functional
[2] = Cytotoxicity against human HeLa cells after 18 hrs by MTT assay; format: cell-based
Procedure, shortened: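 Cells (5×10^4/well) seeded in RPMI-1640 with 10% FBS, overnight at 37 °C. Compounds added at 100 to 1.56 µM for 18 h at 37 °C. MTT (5 mg/ml in PBS) added for 3-4 h, formazan dissolved in DMSO. CC50 is the concentration giving 50% growth inhibition relative to untreated cells.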

[3] = Selectivity index, ratio of CC50 for HEK293 cells to IC50 for Trichomonas vaginalis 162; format: functional
[4] = Cytotoxicity against HEK293 cells after 18 hrs by MTT assay; format: cell-based; details: human
[5] = Selectivity index, ratio of CC50 for human HeLa cells to IC50 for Giardia lamblia Portland 1; format: functional
[6] = Selectivity index, ratio of CC50 for HEK293 cells to IC50 for Giardia lamblia Portland 1; format: functional

Row | Structure (SMILES) | IC50 (Giardia intestinalis) [µM] | IC50 (Trichomonas vaginalis) [µM] | Ratio CC50/IC50 [1] | CC50 at 18 h [2] [µM] | Ratio CC50/IC50 [3] | CC50 at 18 h [4] [µM] | Ratio CC50/IC50 [5] | Ratio CC50/IC50 [6]
1 | O=C(/C=C/c1ccc(Cl)cc1)c1cccc(OCc2cn(CCC[Si]34OCCN(CCO3)CCO4)nn2)c1 | 78.5 | 55.7 |  |  |  |  |  | 
2 | COc1ccc(/C=C/C(=O)c2ccccc2OCc2cn(CCC[Si]34OCCN(CCO3)CCO4)nn2)c(OC)c1OC |  | 21.3 | 10.92 | 232 | 13.39 | 285 |  | 
3 | COc1ccc(/C=C/C(=O)c2cccc(OCc3cn(CCC[Si]45OCCN(CCO4)CCO5)nn3)c2)cc1 |  | 30.3 | 6.7 | 203 | 8.81 | 267 |  | 
4 | O=C(/C=C/c1ccc(Cl)cc1)c1ccc(OCc2cn(CCC[Si]34OCCN(CCO3)CCO4)nn2)cc1 | 33.1 | 21.9 |  |  |  |  |  | 
5 | COc1ccc(/C=C/C(=O)c2ccc(OCc3cn(CCC[Si]45OCCN(CCO4)CCO5)nn3)cc2)c(OC)c1 | 31.9 | 22.9 |  |  |  |  |  | 
6 | COc1ccccc1/C=C/C(=O)c1cccc(OCc2cn(CCC[Si]34OCCN(CCO3)CCO4)nn2)c1 | 43.7 | 43.1 |  |  |  |  |  | 
7 | Cc1ccc(/C=C/C(=O)c2cccc(OCc3cn(CCC[Si]45OCCN(CCO4)CCO5)nn3)c2)cc1 | 131 | 101 |  |  |  |  |  | 
8 | O=C(/C=C/c1ccc(Cl)cc1)c1ccccc1OCc1cn(CCC[Si]23OCCN(CCO2)CCO3)nn1 | 33.9 | 22.3 |  |  |  |  |  | 
9 | COc1ccc(/C=C/C(=O)c2ccc(OCc3cn(CCC[Si]45OCCN(CCO4)CCO5)nn3)cc2)cc1 | 54.9 | 21.6 |  |  |  |  |  | 
10 | COc1ccc(/C=C/C(=O)c2cccc(OCc3cn(CCC[Si]45OCCN(CCO4)CCO5)nn3)c2)c(OC)c1OC | 19.6 | 42.1 | 8.07 | 340 | 7.79 | 328 | 17.36 | 16.74
11 | O=C(/C=C/c1ccccc1)c1cccc(OCc2cn(CCC[Si]34OCCN(CCO3)CCO4)nn2)c1 | 81 | 65.6 |  |  |  |  |  | 
12 | COc1ccccc1/C=C/C(=O)c1ccc(OCc2cn(CCC[Si]34OCCN(CCO3)CCO4)nn2)cc1 | 40.9 | 22.7 |  |  |  |  |  | 
13 | COc1ccc(/C=C/C(=O)c2ccc(OCc3cn(CCC[Si]45OCCN(CCO4)CCO5)nn3)cc2)c(OC)c1OC | 30.2 | 18.2 | 12.46 | 227 | 14.78 | 270 | 7.53 | 8.94
14 | O=C(/C=C/c1ccccc1)c1ccc(OCc2cn(CCC[Si]34OCCN(CCO3)CCO4)nn2)cc1 | 59.7 | 27.2 |  |  |  |  |  | 
15 | Cc1ncc([N+](=O)[O-])n1CCO [METRONIDAZOLE] | 62.5 | 55.9 |  |  |  |  |  | 
16 | O=C(/C=C/c1ccccc1)c1ccccc1OCc1cn(CCC[Si]23OCCN(CCO2)CCO3)nn1 | 28.1 | 23.3 | 10.23 | 238 | 8.94 | 208 | 8.48 | 7.41
17 | Cc1ccc(/C=C/C(=O)c2ccc(OCc3cn(CCC[Si]45OCCN(CCO4)CCO5)nn3)cc2)cc1 | 33.2 | 24.8 | 7.61 | 189 | 7.97 | 198 | 5.68 | 5.95
18 | COc1ccc(/C=C/C(=O)c2ccccc2OCc2cn(CCC[Si]34OCCN(CCO3)CCO4)nn2)c(OC)c1 | 35.4 | 22.1 |  |  |  |  |  | 
19 | COc1ccc(/C=C/C(=O)c2cccc(OCc3cn(CCC[Si]45OCCN(CCO4)CCO5)nn3)c2)c(OC)c1 | 43.9 | 43.8 |  |  |  |  |  | 
20 | COc1ccc(/C=C/C(=O)c2ccccc2OCc2cn(CCC[Si]34OCCN(CCO3)CCO4)nn2)cc1 | 32.2 | 26.7 |  |  |  |  |  | 
21 | Cc1ccc(/C=C/C(=O)c2ccccc2OCc2cn(CCC[Si]34OCCN(CCO3)CCO4)nn2)cc1 | 48 | 50 |  |  |  |  |  | 
22 | COc1ccccc1/C=C/C(=O)c1ccccc1OCc1cn(CCC[Si]23OCCN(CCO2)CCO3)nn1 |  | 23.8 |  |  |  |  |  | 
